Assay [1] has as its target T1, Brd2 (Homo sapiens, UniProt P25440). Put plainly: BET protein degradation in HeLa cells, Western blot. The format is cell-based. The settings on record: 24 h. The essentials: (§1)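 HeLa cells were kept in DMEM with 10% FBS, […], penicillin/streptomycin at 37 °C, 5% CO2. They were seeded in six-well plates and treated the next day. They were PBS-washed and lysed on ice in RIPA with protease inhibitors, Benzonase and 0.5 mM MgCl2, then sonicated and centrifuged. Protein was quantified by BCA. Immunoblots used Brd2, Brd3, Brd4 and β-actin antibodies with IRDye 800CW secondaries; band intensities were quantified on an Odyssey imager.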
(Immunoblotting shows a protein as a band on a membrane.)

The target of assay [2] is T1, Brd2. The assay can be described thus: Isobaric tagging. The format is cell-based. The settings on record: HeLa cells, 24 h, proteomics.
Assay [3] addresses T2, Brd3 (Homo sapiens, UniProt Q15059). The assay can be described thus: Isobaric tagging. The format is cell-based. The settings on record: HeLa cells, 24 h, proteomics.
For assay [4], the target named is T3, Brd4 (Homo sapiens, UniProt O60885). Put plainly: Isobaric tagging. The format is cell-based. The settings on record: HeLa cells, AT1 1 µM, 24 h; 5,674 proteins quantified.
Assay [5] addresses T2, Brd3. Put plainly: BET protein degradation in HeLa cells, Western blot. It is filed as cell-based. The note with it: 24 h. The essentials:
as §1

The target of another assay is VCB and Brd4^BD2 (Homo sapiens, UniProt O60885+P40337). The assay can be described thus: ITC, VCB titrated into PROTAC:BD complex. It is filed as binding. (Isothermal titration calorimetry measures the heat released or taken up as one component is titrated into another.)
Assay [6] addresses T3, Brd4. Put plainly: BET protein degradation in HeLa cells, Western blot. The format is cell-based. The settings on record: 24 h, 1–3 μM. In outline: as §1
Setting [7] is: ITC 25 °C, VCB into PROTAC:Brd4^BD2 vs VCB into PROTAC.

Sequence of VCB and Brd4^BD2 (P40337 54-213, other chains not shown): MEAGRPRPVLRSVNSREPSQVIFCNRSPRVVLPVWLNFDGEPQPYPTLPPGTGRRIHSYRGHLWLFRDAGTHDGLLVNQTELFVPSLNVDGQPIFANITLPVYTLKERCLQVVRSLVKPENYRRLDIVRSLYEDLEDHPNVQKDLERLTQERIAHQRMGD
Sequence of VCB and Brd4^BD2 (Q15370 1-104, other chains not shown, further chain): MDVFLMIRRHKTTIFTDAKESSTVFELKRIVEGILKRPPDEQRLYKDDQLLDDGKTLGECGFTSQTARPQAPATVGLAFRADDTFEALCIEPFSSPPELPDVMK
Sequence of VCB and Brd4^BD2 (Q15369 17-112, other chains not shown, further chain): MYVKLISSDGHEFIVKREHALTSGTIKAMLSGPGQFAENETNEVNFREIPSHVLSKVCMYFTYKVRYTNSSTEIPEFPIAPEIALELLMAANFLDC
T1 sequence (P25440 whole entry): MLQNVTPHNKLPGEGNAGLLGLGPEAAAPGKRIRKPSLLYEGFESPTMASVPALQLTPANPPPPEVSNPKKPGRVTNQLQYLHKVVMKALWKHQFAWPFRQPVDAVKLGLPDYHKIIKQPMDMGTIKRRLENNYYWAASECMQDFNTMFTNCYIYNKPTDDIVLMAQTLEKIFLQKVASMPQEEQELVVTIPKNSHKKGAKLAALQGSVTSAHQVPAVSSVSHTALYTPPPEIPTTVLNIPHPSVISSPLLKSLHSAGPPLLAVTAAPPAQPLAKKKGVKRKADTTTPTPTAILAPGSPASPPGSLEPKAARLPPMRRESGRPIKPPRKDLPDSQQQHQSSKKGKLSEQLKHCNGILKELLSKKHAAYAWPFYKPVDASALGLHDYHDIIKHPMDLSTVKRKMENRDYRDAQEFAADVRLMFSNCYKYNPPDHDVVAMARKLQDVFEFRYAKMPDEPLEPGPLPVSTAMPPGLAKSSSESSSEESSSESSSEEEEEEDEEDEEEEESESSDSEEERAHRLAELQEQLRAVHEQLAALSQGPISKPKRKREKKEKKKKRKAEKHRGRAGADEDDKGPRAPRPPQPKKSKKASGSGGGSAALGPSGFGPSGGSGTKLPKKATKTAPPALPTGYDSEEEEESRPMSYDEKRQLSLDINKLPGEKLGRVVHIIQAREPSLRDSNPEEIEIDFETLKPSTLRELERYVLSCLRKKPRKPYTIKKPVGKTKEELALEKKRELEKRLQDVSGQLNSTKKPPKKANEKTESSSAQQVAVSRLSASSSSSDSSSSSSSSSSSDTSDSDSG
T2 sequence (Q15059 whole entry): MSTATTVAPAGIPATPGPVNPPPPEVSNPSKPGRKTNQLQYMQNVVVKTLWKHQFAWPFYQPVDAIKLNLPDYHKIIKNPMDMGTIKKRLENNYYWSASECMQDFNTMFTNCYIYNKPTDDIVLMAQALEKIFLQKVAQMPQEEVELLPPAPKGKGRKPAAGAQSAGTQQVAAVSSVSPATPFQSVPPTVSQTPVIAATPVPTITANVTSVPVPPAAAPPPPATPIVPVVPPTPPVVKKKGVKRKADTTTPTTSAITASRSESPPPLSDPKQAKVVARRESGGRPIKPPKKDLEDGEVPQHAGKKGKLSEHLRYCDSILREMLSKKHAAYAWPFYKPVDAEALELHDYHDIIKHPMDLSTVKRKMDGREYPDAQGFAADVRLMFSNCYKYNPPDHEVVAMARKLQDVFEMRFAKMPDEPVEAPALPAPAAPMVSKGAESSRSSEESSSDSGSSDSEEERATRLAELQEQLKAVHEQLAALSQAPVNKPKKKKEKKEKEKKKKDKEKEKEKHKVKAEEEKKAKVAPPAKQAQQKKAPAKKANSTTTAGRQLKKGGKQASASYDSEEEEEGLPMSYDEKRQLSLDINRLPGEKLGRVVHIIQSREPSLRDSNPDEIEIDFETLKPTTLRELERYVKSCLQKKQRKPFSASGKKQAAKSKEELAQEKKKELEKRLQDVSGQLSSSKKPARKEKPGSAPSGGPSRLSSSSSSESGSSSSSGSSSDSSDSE

As to `CC(=O)N[C@H](C(=O)N1C[C@H](O)C[C@H]1C(=O)NCc1ccc(-c2scnc2C)cc1)C(C)(C)SCCCCCCNC(=O)C[C@@H]1N=C(c2ccc(Cl)cc2)c2c(sc(C)c2C)-n2c(C)nnc21` [AT1, (2S,4R)-1-((R)-2-acetamido-3-((6-(2-((S)-4-(4-chlorophenyl)-2,3,9-trimethyl-6H-thieno[3,2-f][1,2,4]triazolo[4,3-a][1,4]diazepin-6-yl)acetamido)hexyl)thio)-3-methylbutanoyl)-4-hydroxy-N-(4-(4-methylthiazol-5-yl)benzyl)pyrrolidine-2-carboxamide], the “activity against Brd2 (protein level by immunoblot)” value on Brd2 [1] was “negligible activity”. Besides, on Brd2 [2], the “effect on protein level of Brd2” value is on record as “no effect on protein levels”. In addition, the “effect on protein level of Brd3” value on Brd3 [3] is recorded as “no effect on protein levels”. Also, on Brd4 [4], the “Brd4 protein level after treatment (depleted to)” value was ~ 40%. Besides, on Brd3 [5], the “activity against Brd3 (protein level by immunoblot)” value was “negligible activity”. At VCB and Brd4^BD2 (setting [7]), the “ΔpKd (pKd ternary − pKd binary)” value was found to be 0.84 ± 0.07 and the “α (cooperativity, Kd binary/Kd ternary)” value came out at 7. For the same compound, the “ΔG (binary + ternary), stability of ternary complex” value at VCB and Brd4^BD2 (ITC, Brd4^BD2) was -20.2 ± 0.2 kcal/mol. The “Brd4 protein level by immunoblot” value on Brd4 [6] was “depletion of Brd4”.
